Assay results taken from ChEMBL document CHEMBL4152337, “Novel indolo-sophoridinic scaffold as Topo I inhibitors: Design, synthesis and biological evaluation as anticancer agents” (Eur J Med Chem, 2018).
The source made the active and inactive calls. No cut-off for these calls is given here.

Legend:
HepG2 [1] = test: Cytotoxicity against human HepG2 cells assessed as reduction in cell viability after 48 hrs by MTT assay; format: functional, cell-based; settings: HepG2, 48 h
Procedure, shortened: (§1)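 Cells at 3–4 × 10⁴/mL in DMEM + 10% FBS, pre-incubated 24 h in 5% CO₂. Then exposed 48 h to serial dilutions at 1, 5, 10, 20 and 50 µM; final DMSO <0.1%. MTT (5 mg/mL solution) added for 4 h at 37 °C, supernatant removed, formazan dissolved in DMSO, colorimetric read-out.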

[2] = target: T1, DNA topoisomerase 1 (Homo sapiens) (UniProt P11387); test: Inhibition of recombinant human topoisomerase-1-mediated relaxation of supercoiled pBR322 DNA at 500 uM after 30 mins by ethidium bromide staining based assay
T1 sequence (whole entry): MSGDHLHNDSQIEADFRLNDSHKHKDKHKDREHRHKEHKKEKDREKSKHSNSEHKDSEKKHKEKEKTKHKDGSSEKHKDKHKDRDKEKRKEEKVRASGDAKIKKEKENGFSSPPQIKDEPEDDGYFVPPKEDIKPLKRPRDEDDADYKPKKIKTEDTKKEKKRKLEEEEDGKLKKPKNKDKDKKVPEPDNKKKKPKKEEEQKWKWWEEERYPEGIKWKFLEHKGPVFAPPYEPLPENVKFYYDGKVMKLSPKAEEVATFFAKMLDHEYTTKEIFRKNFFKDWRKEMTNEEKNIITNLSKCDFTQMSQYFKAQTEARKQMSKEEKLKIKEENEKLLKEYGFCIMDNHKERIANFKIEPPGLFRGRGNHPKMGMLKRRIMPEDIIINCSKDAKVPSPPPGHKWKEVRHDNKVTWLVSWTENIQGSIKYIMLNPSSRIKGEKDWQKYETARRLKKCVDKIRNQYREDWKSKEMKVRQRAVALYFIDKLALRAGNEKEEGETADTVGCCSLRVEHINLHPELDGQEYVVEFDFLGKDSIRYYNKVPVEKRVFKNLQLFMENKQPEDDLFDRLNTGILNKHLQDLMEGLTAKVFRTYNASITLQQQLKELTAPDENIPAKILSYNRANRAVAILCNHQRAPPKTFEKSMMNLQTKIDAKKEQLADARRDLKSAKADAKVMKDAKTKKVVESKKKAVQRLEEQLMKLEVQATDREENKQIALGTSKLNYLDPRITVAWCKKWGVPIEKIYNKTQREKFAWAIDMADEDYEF
Procedure, shortened: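 Reactions stopped with loading buffer containing 0.5% SDS, bromophenol blue and 15% glycerol. Products run on a horizontal 0.8% agarose gel in 1× TAE at 4 V/cm for 40 min at room temperature. Gel stained with ethidium bromide and imaged.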

CNE-2 = test: Cytotoxicity against human CNE2 cells assessed as reduction in cell viability after 48 hrs by MTT assay; format: functional, cell-based; settings: CNE-2, 48 h; procedure, shortened: as §1
A549 = test: Cytotoxicity against human A549 cells assessed as reduction in cell viability after 48 hrs by MTT assay; format: functional, cell-based; settings: A549, 48 h; procedure, shortened: as §1
HepG2 [3] = test: Antitumor activity against human HepG2 cells xenografted in BALB/C nude mouse assessed as tumor growth at 40 mg/kg, ip treated twice per week for 25 days relative to control; format: functional
Procedure, shortened: (§2)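 Female BALB/c nude mice, 5–6 weeks old, with subcutaneous flank xenografts of 8 × 10⁶ HepG2 cells. Randomized when tumors reached ~150–200 mm³. Dosed ip twice weekly for 25 days at 40 mg/kg; vehicle was saline with 10% DMSO (n = 6 vehicle, n = 5 per treated group). Caliper measurements every other day, volume = 0.5 × L × W². Tumors excised and weighed at end. Mean ± SD; t-test versus vehicle.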

HepG2 [4] = test: Antitumor activity against human HepG2 cells xenografted in BALB/C nude mouse assessed as tumor volume at 40 mg/kg, ip treated twice per week for 25 days (reference value: 1185.78 +/- 137.44 mm3); format: functional
HepG2 [5] = test: Cell cycle arrest in human HepG2 cells accumulation at G1 phase at 2 to 6 mM after 24 hrs by propidium iodide staining-based flow cytometric analysis; format: functional
Procedure, shortened: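 HepG2 cells were seeded at 2 × 10⁵ per well in DMEM with 10% FBS and treated at three concentrations (2, 4, 6) for 24 h. Cells were fixed in cold 75% ethanol at 4 °C overnight, washed in PBS, then given RNase at 37 °C for 30 min and propidium iodide in the dark for 30 min. Read by flow cytometry; mean SD; three independent experiments.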

HepG2 [6] = test: Antitumor activity against human HepG2 cells xenografted in BALB/C nude mouse assessed as tumor weight at 40 mg/kg, ip treated twice per week for 25 days (reference value: 0.84 +/- 0.09 g); format: functional; procedure, shortened: as §2

inhibition [2] | Compound | IC50 (HepG2 [1]) [µM] | IC50 (CNE-2) [µM] | IC50 (A549) [µM] | T/C (HepG2 [3]) [%] | Activity (HepG2 [4]) [mm3] | Activity (HepG2 [5]) | Activity (HepG2 [6]) [g]
Active | COC(=O)CCC[C@@H]1[C@H]2CCCN3CCC[C@H](CN1Cc1cn(Cc4ccccc4)c4ccccc14)[C@@H]23 | 5.5 | 3.3 | 43.4 |  |  |  | 
 | COC(=O)CCC[C@@H]1[C@H]2CCCN3CCC[C@H](CN1Cc1c[nH]c4ccc([N+](=O)[O-])cc14)[C@@H]23 | > 50 | > 50 | > 50 |  |  |  | 
 | COC(=O)CCC[C@@H]1[C@H]2CCCN3CCC[C@H](CN1Cc1c[nH]c4ccc(F)cc14)[C@@H]23 | > 50 | > 50 | > 50 |  |  |  | 
Active | COC(=O)CCC[C@@H]1[C@H]2CCCN3CCC[C@H](CN1Cc1cn(Cc4ccc5ccccc5c4)c4ccccc14)[C@@H]23 | 8.6 | 7.8 | 24 |  |  |  | 
 | COC(=O)CCC[C@@H]1[C@H]2CCCN3CCC[C@H](CN1Cc1cn(Cc4ccc(C(F)(F)F)cc4)c4ccccc14)[C@@H]23 | 6.1 | 4.8 | 7.4 |  |  |  | 
 | COC(=O)CCC[C@@H]1[C@H]2CCCN3CCC[C@H](CN1Cc1c[nH]c4ccc(C)cc14)[C@@H]23 | 23.8 | 49.4 | > 50 |  |  |  | 
 | COC(=O)CCC[C@@H]1[C@H]2CCCN3CCC[C@H](CN1Cc1c[nH]c4ccccc14)[C@@H]23 | 36.5 | 12.1 | 27.8 |  |  |  | 
Active | OCCCC[C@@H]1[C@H]2CCCN3CCC[C@H](CN1Cc1cn(Cc4ccccc4)c4ccccc14)[C@@H]23 | 2.3 | 2.2 | 33.7 |  |  |  | 
 | O=C1CCC[C@@H]2[C@H]3CCCN4CCC[C@H](CN12)[C@@H]34 [SOPHORIDINE] |  | 5380 | 5840 | 93.38 | 1204.27 | Active | 0.97
 | OCCCC[C@@H]1[C@H]2CCCN3CCC[C@H](CN1Cc1c[nH]c4ccccc14)[C@@H]23 | > 50 | > 50 | > 50 |  |  |  | 
 | COC(=O)CCC[C@@H]1[C@H]2CCCN3CCC[C@H](CN1Cc1c[nH]c4ccc(Cl)cc14)[C@@H]23 | > 50 | 17.9 | > 50 |  |  |  | 
 | COC(=O)CCC[C@@H]1[C@H]2CCCN3CCC[C@H](CN1Cc1c[nH]c4ccc(OC)cc14)[C@@H]23 | > 50 | > 50 | > 50 |  |  |  | 
 | CCn1cc(CN2C[C@H]3CCCN4CCC[C@@H]([C@H]34)[C@H]2CCCC(=O)OC)c2ccccc21 | 12.8 | 19.4 | 37.4 |  |  |  | 
 | COC(=O)CCC[C@@H]1[C@H]2CCCN3CCC[C@H](CN1Cc1cn(Cc4ccc(F)cc4)c4ccccc14)[C@@H]23 | 8.6 | 3.5 | 29.6 |  |  |  | 
 | COC(=O)CCC[C@@H]1[C@H]2CCCN3CCC[C@H](CN1Cc1cn(C)c4ccccc14)[C@@H]23 | 15.2 | 43.4 | 42.8 |  |  |  | 
 | CC[C@@]1(O)C(=O)OCc2c1cc1n(c2=O)Cc2cc3ccccc3nc2-1 [CAMPTOTHECIN] | 13.2 | 0.1 | 5.5 |  |  |  | 

inhibition [2] | Compound | IC50 (HepG2 [1]) [µM] | IC50 (CNE-2) [µM] | IC50 (A549) [µM] | T/C (HepG2 [3]) [%] | Activity (HepG2 [4]) [mm3] | Activity (HepG2 [5]) | Activity (HepG2 [6]) [g]
 | COC(=O)CCC[C@@H]1[C@H]2CCCN3CCC[C@H](CN1Cc1c[nH]c4cccc(F)c14)[C@@H]23 | > 50 | > 50 | > 50 |  |  |  | 
 | COC(=O)CCC[C@@H]1[C@H]2CCCN3CCC[C@H](CN1Cc1cn(Cc4c(Cl)cccc4Cl)c4ccc(F)cc14)[C@@H]23 | 18.4 | 9.3 | 39.8 |  |  |  | 
 | COC(=O)CCC[C@@H]1[C@H]2CCCN3CCC[C@H](CN1Cc1cn(Cc4ccccc4F)c4ccccc14)[C@@H]23 | 21.7 | 14.8 | 49.3 |  |  |  | 
 | COC(=O)CCC[C@@H]1[C@H]2CCCN3CCC[C@H](CN1Cc1c[nH]c4ccc(Br)cc14)[C@@H]23 | 31.8 | 20.2 | 39.9 |  |  |  | 
 | COC(=O)CCC[C@@H]1[C@H]2CCCN3CCC[C@H](CN1Cc1c[nH]c4ccc(C#N)cc14)[C@@H]23 | > 50 | 15.3 | > 50 |  |  |  | 
 | COC(=O)CCC[C@@H]1[C@H]2CCCN3CCC[C@H](CN1Cc1cn(Cc4ccc(C(F)(F)F)cc4)c4ccc(F)cc14)[C@@H]23 | 7.7 | 6.9 | 12.8 |  |  |  | 
 | COC(=O)CCC[C@@H]1[C@H]2CCCN3CCC[C@H](CN1Cc1c[nH]c4cc(F)ccc14)[C@@H]23 | > 50 | 17.1 | > 50 |  |  |  | 
 | COC(=O)CCC[C@@H]1[C@H]2CCCN3CCC[C@H](CN1Cc1cn(CC4CC4)c4ccccc14)[C@@H]23 | 14.4 | 13.4 | 30.3 |  |  |  | 
 | COC(=O)CCC[C@@H]1[C@H]2CCCN3CCC[C@H](CN1Cc1cn(Cc4cccc(F)c4)c4ccccc14)[C@@H]23 | 12.1 | 12.1 | 42.3 |  |  |  | 
 | COC(=O)CCC[C@@H]1[C@H]2CCCN3CCC[C@H](CN1Cc1cn(Cc4ccc(Cl)cc4)c4ccc(F)cc14)[C@@H]23 | 7.3 | 6.1 | 10.6 |  |  |  | 
 | COC(=O)CCC[C@@H]1[C@H]2CCCN3CCC[C@H](CN1Cc1cn(Cc4ccc(Br)cc4)c4ccccc14)[C@@H]23 | 4.8 | 4.3 | 3.5 |  |  |  | 
 | CCCCn1cc(CN2C[C@H]3CCCN4CCC[C@@H]([C@H]34)[C@H]2CCCC(=O)OC)c2ccccc21 | 6.2 | 8.6 | 42.8 |  |  |  | 
 | COC(=O)CCC[C@@H]1[C@H]2CCCN3CCC[C@H](CN1Cc1c(C(=O)OC)[nH]c4ccccc14)[C@@H]23 | > 50 | 26.4 | > 50 |  |  |  | 
Active | COC(=O)CCC[C@@H]1[C@H]2CCCN3CCC[C@H](CN1Cc1cn(Cc4ccc(Cl)cc4)c4ccccc14)[C@@H]23 | 6.5 | 4.6 | 5.2 |  |  |  | 
 | COC(=O)CCC[C@@H]1[C@H]2CCCN3CCC[C@H](CN1Cc1cn(Cc4c(Cl)cccc4Cl)c4ccccc14)[C@@H]23 | 8.5 | 6.7 | 3.7 |  |  |  | 
